Test results reported in ChEMBL document CHEMBL5653630, “Activation of the p53-MDM4 regulatory axis defines the anti-tumour response to PRMT5 inhibition through its role in regulating cellular splicing” (Sci Rep, 2018).
Values belong to the molecule of their own block, whether it stands above or below them. Calls of active or inactive are those of the source. The calls are words filed in the database; no cut-off is given here.

Assays:
[1] = molecular target: E3 ubiquitin-protein ligase Mdm2 (Homo sapiens) (UniProt Q00987); experiment: In vivo inhibition of PRMT5 in human Z138 cells xenografted in mouse assessed as increase in MDM2 expression at 100 mg/kg, po BID measured for 7 days; type: functional, organism-based; conditions: Z-138, time 7.0 day
Maver1 = experiment: Induction of apoptosis in human MAVER-1 cells assessed as early apoptotic cells incubated for 6 days by annexin-V/FITC propidium iodide staining based flow cytometry analysis; type: functional, cell-based; conditions: dose <= 5000.0 nM, time 6.0 day
Z-138 = experiment: Induction of cell cycle arrest in human Z138 cells assessed as decrease in 4n cell population measured upto 1000 nM measured for 2 to 5 days by propidium iodide staining based flow cytometric analysis; type: functional; conditions: time 2-5 day
SW1353 = experiment: Antiproliferative activity against human SW1353 cells assessed as cell growth inhibition incubated for 10 days; type: functional; conditions: SW1353, 240 h, time 10 day
[2] = Antiproliferative activity against human SKO-007 cells assessed as cell growth inhibition incubated for 10 days; type: functional; conditions: SKO-007, 240 h, time 10 day
OVCAR-3 = experiment: Antiproliferative activity against human OVCAR-3 cells assessed as cell growth inhibition incubated for 10 days; type: functional; conditions: OVCAR-3, 240 h, time 10 day
HT-29 = experiment: Antiproliferative activity against human HT-29 cells assessed as cell growth inhibition incubated for 10 days; type: functional; conditions: HT-29, 240 h, time 10 day
Method in brief: (§1)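 Outsourced panel run in 384-well plates. Cells were grown in RPMI-1640/10% FBS or a special medium at 37°C, 5% CO2. Compound was added 24 h after seeding as a 10-point, 3.16-fold series in 0.1% DMSO. Medium was refreshed and cells re-dosed at 168 h, with a time-zero plate kept. At 240 h cells were fixed, nuclei stained and imaged. gIC50 is growth midway between untreated and time zero, from a 4-parameter fit.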

OE33 = experiment: Antiproliferative activity against human OE33 cells assessed as cell growth inhibition incubated for 10 days; type: functional; conditions: OE33, 240 h, time 10 day
SJRH30 = experiment: Antiproliferative activity against human SJRH30 cells assessed as cell growth inhibition incubated for 10 days; type: functional; conditions: SJRH30, 240 h, time 10 day
[3] = Antiproliferative activity against human HLF cells assessed as cell growth inhibition incubated for 10 days; type: functional; conditions: 240 h, time 10 day; method in brief: as §1
[4] = Antiproliferative activity against human OE21 cells assessed as cell growth inhibition incubated for 10 days; type: functional; conditions: OE21, 240 h, time 10 day
SW-620 = experiment: Antiproliferative activity against human SW620 cells assessed as cell growth inhibition incubated for 10 days; type: functional; conditions: SW-620, 240 h, time 10 day
DOHH-2 = experiment: Antiproliferative activity against human DOHH-2 cells assessed as cell growth inhibition incubated for 6 days by celltiter-glo assay; type: functional; conditions: DOHH-2, 144 h, time 6 day
COLO 205 = experiment: Antiproliferative activity against human COLO 205 cells assessed as cell growth inhibition incubated for 10 days; type: functional; conditions: COLO 205, 240 h, time 10 day
Method in brief: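 Cells kept in RPMI-1640 with 10% FBS, 2 mM L-alanyl-L-glutamine and 1 mM Na pyruvate (or a special medium) at 37°C, 5% CO2. Compound added 24 h after seeding, 10 concentrations in 3.16-fold dilution, 0.1% DMSO final. Medium replaced and cells re-dosed at 168 h; 240 h incubation. Nuclei fixed, dye-stained and imaged. gIC50 = growth midway between untreated and time-zero cell counts, from a 4-parameter fit.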

SAOS-2 = experiment: Antiproliferative activity against human SAOS-2 cells assessed as cell growth inhibition incubated for 10 days; type: functional; conditions: SAOS-2, 240 h, time 10 day
SW982 = experiment: Antiproliferative activity against human SW982 cells assessed as cell growth inhibition incubated for 10 days; type: functional; conditions: SW982, 240 h, time 10 day
COR-L105 = experiment: Antiproliferative activity against human COR-L105 cells assessed as cell growth inhibition incubated for 10 days; type: functional; conditions: COR-L105, 240 h, time 10 day; method in brief: as §1
SK-OV-3 = experiment: Antiproliferative activity against human SK-OV-3 cells assessed as cell growth inhibition incubated for 10 days; type: functional; conditions: SK-OV-3, 240 h, time 10 day
KLE = experiment: Antiproliferative activity against human KLE cells assessed as cell growth inhibition incubated for 10 days; type: functional; conditions: 240 h, time 10 day
Method in brief: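 Cells grown in RPMI-1640 with 10% FBS, 2 mM L-alanyl-L-glutamine and 1 mM Na pyruvate (or special medium) at 37°C, 5% CO2. Compound was added 24 h after seeding, with a parallel time-zero plate. Medium was replaced and the compound re-dosed at 168 h. Dosing used 10 concentrations (3.16-fold dilutions, 0.1% DMSO) over a 240 h incubation. Nuclei were stained and imaged. gIC50 is growth midway between untreated and time-zero, from a 4-parameter fit.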

[5] = Antiproliferative activity against human HUH-6-clone5 cells assessed as cell growth inhibition incubated for 10 days; type: functional; conditions: HUH-6-clone5, 240 h, time 10 day; method in brief: as §1
Y79 = experiment: Antiproliferative activity against human Y79 cells assessed as cell growth inhibition incubated for 10 days; type: functional; conditions: Y79, 240 h, time 10 day
RCK8 = experiment: Antiproliferative activity against human RCK8 cells assessed as reduction in cell viability; type: functional, cell-based
SNU-16 = experiment: Antiproliferative activity against human SNU-16 cells assessed as cell growth inhibition incubated for 10 days; type: functional; conditions: SNU-16, 240 h, time 10 day
[6] = molecular target: Protein arginine N-methyltransferase 5 (Homo sapiens) (UniProt O14744); experiment: Inhibition of PRMT5 in human Z138 cells expressing EGFP at 1 to 100000 nM incubated for 3 to 6 days; type: cell-based; conditions: dose 1-100000 nM, time 3-6 day
[7] = molecular target: Protein arginine N-methyltransferase 5 (Homo sapiens) (UniProt O14744); experiment: Inhibition of PRMT5 in human Z138 cells assessed as effect on snRNP B1 level by measuring fold change by LC-MS/MS analysis relative to control; type: cell-based

Sequence of Protein arginine N-methyltransferase 5 (Homo sapiens) (O14744 whole entry): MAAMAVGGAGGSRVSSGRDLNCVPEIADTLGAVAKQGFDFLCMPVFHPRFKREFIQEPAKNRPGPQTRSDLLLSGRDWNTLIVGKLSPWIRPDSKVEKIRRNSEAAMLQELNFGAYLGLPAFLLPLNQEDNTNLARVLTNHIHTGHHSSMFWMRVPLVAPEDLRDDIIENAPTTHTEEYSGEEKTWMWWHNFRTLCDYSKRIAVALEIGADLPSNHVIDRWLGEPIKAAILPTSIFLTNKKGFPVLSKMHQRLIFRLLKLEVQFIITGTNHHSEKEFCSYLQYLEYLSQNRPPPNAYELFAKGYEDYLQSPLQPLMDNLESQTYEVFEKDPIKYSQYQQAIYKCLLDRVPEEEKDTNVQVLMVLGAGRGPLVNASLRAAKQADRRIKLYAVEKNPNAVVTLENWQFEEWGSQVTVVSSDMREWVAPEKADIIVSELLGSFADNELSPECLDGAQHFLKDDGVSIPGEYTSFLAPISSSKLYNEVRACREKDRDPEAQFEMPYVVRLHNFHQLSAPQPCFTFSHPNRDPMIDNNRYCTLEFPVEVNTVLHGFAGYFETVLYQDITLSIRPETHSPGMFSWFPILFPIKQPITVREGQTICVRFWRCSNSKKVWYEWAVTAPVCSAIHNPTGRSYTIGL
Sequence of E3 ubiquitin-protein ligase Mdm2 (Homo sapiens) (Q00987 whole entry, looked up): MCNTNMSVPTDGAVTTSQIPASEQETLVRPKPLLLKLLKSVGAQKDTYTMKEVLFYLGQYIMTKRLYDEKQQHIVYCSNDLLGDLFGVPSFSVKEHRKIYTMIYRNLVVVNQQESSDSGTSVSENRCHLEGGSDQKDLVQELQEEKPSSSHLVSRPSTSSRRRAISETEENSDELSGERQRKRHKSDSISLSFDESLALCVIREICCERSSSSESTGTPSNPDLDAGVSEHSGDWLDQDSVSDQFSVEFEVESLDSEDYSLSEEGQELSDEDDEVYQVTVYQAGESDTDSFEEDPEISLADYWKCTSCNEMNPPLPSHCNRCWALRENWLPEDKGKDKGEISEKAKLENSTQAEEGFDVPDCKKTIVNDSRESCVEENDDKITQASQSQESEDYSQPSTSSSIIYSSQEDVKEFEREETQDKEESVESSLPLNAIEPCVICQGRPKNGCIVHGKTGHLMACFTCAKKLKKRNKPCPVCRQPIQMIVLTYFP

inhibition [1]: Active
SMILES: CC(=O)N1CCC(Nc2cc(C(=O)NC[C@H](O)CN3CCc4ccccc4C3)ncn2)CC1 [PEMRAMETOSTAT]
Activity (Maver1): Dose-Dependent Effect | Activity (Z-138): Active

GI50 (SW1353): 129 nM | GI50 (OVCAR-3): 51.4 nM | GI50 (HT-29): 95.2 nM | GI50 (SW-620): 5640 nM | GI50 (COLO 205): 10000 nM | GI50 (SW982): 56.7 nM | GI50 (SK-OV-3): 52.6 nM | GI50 (SNU-16): 34.4 nM | inhibition [6]: inactive | fold change (FC) [7]: -16.8
SMILES: O=C(NC[C@H](O)CN1CCc2ccccc2C1)c1ccnc(NC2CCC2)c1
GI50 [2]: 84.4 nM | GI50 (OE33): 231 nM | GI50 (SJRH30): 472 nM | GI50 [3]: 87.7 nM | GI50 [4]: 146 nM | GI50 (DOHH-2): 116 nM | GI50 (SAOS-2): 48.2 nM | GI50 (COR-L105): 314 nM | GI50 (KLE): 10000 nM | GI50 [5]: 361 nM | GI50 (Y79): 113 nM | Activity (RCK8): Active
